In ChEMBL document CHEMBL1671684, “In vitro resistance profile of the hepatitis C virus NS3/4A protease inhibitor TMC435” (Antimicrob Agents Chemother, 2010):

Tests used:
Hepatitis C virus [1] = experiment: Antiviral activity against Hepatitis C virus subtype 1b expressing NS3 Q80R and R155K mutant infected in HuH7 cells after 48 hrs by luciferase reporter assay; format: functional, organism-based, Hepacivirus hominis; settings: genotype 1b, Huh-7, 48 h
In short: (§1)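 Genotype 1b con1 subgenomic bicistronic replicon (clone ET) with luciferase reporter and adaptive mutations E1202G, T1280I, K1846T, carrying site-directed NS3 single or double mutations. 10 μg wild-type or mutant replicon RNA electroporated into Huh7-lunet cells, seeded 4,000 cells/well over a nine-point inhibitor dilution series, 48 h at 37°C, 5% CO2, then luminescence read. EC50 taken as median of individual experiments; fold change relative to parental replicon EC50.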

Hepatitis C virus [2] = experiment: Ratio of EC50 for Hepatitis C virus subtype 1b expressing NS3 Q80L mutant to EC50 for Hepatitis C virus subtype 1b expressing WT NS3 infected in HuH7 cells after 48 hrs by luciferase reporter assay; format: functional, Hepacivirus hominis, genotype 1b, Huh-7
In short: (§2)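 Transient replicon assay: site-directed single or multiple NS3 mutations engineered into genotype 1b (con1, clone ET) subgenomic bicistronic replicon with luciferase reporter and adaptive mutations E1202G, T1280I, K1846T. Huh7-lunet cells electroporated with 10 μg wild-type or mutant replicon RNA, seeded 4,000 cells/well with nine-point inhibitor dilution; 48 h, 37°C, 5% CO2; luminescence read-out. EC50 as median of individual experiments; fold change versus parental replicon EC50.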

Hepatitis C virus [3] = experiment: Ratio of EC50 for Hepatitis C virus subtype 1b expressing NS3 R155G mutant to EC50 for Hepatitis C virus subtype 1b expressing WT NS3 infected in HuH7 cells after 48 hrs by luciferase reporter assay; format: functional, Hepacivirus hominis, genotype 1b, Huh-7; in short: as §2
Hepatitis C virus [4] = experiment: Ratio of EC50 for Hepatitis C virus subtype 1b expressing NS3 Q80R and D168A mutant to EC50 for Hepatitis C virus subtype 1b expressing WT NS3 infected in HuH7 cells after 48 hrs by luciferase reporter assay; format: functional, Hepacivirus hominis, genotype 1b, Huh-7; in short: as §2
Hepatitis C virus [5] = experiment: Ratio of EC50 for Hepatitis C virus subtype 1b expressing NS3 T54A mutant to EC50 for Hepatitis C virus subtype 1b expressing WT NS3 infected in HuH7 cells after 48 hrs by luciferase reporter assay; format: functional, Hepacivirus hominis, genotype 1b, Huh-7; in short: as §2
Hepatitis C virus [6] = experiment: Ratio of EC50 for Hepatitis C virus subtype 1b expressing NS3 A156G mutant to EC50 for Hepatitis C virus subtype 1b expressing WT NS3 infected in HuH7 cells after 48 hrs by luciferase reporter assay; format: functional, Hepacivirus hominis, genotype 1b, Huh-7; in short: as §1
Hepatitis C virus [7] = experiment: Ratio of EC50 for Hepatitis C virus subtype 1b expressing NS3 F43S and Q80R mutant to EC50 for Hepatitis C virus subtype 1b expressing WT NS3 infected in HuH7 cells after 48 hrs by luciferase reporter assay; format: functional, Hepacivirus hominis, genotype 1b, Huh-7; in short: as §2
Hepatitis C virus [8] = experiment: Antiviral activity against Hepatitis C virus subtype 1b expressing NS3 A156V mutant infected in HuH7 cells after 48 hrs by luciferase reporter assay; format: functional, organism-based, Hepacivirus hominis; settings: genotype 1b, Huh-7, 48 h; in short: as §1
Hepatitis C virus [9] = experiment: Antiviral activity against Hepatitis C virus subtype 1b expressing NS3 Q80R and D168A mutant infected in HuH7 cells after 48 hrs by luciferase reporter assay; format: functional, organism-based, Hepacivirus hominis; settings: genotype 1b, Huh-7, 48 h; in short: as §1
Hepatitis C virus [10] = experiment: Ratio of EC50 for Hepatitis C virus subtype 1b expressing NS3 R155T mutant to EC50 for Hepatitis C virus subtype 1b expressing WT NS3 infected in HuH7 cells after 48 hrs by luciferase reporter assay; format: functional, Hepacivirus hominis, genotype 1b, Huh-7; in short: as §2
Hepatitis C virus [11] = experiment: Antiviral activity against Hepatitis C virus subtype 1b expressing NS3 Q80G mutant infected in HuH7 cells after 48 hrs by luciferase reporter assay; format: functional, organism-based, Hepacivirus hominis; settings: genotype 1b, Huh-7, 48 h; in short: as §1
Hepatitis C virus [12] = experiment: Antiviral activity against Hepatitis C virus subtype 1b expressing NS3 R155Q mutant infected in HuH7 cells after 48 hrs by luciferase reporter assay; format: functional, organism-based, Hepacivirus hominis; settings: genotype 1b, Huh-7, 48 h; in short: as §1
Hepatitis C virus [13] = experiment: Ratio of EC50 for Hepatitis C virus subtype 1b expressing NS3 R109K mutant to EC50 for Hepatitis C virus subtype 1b expressing WT NS3 infected in HuH7 cells after 48 hrs by luciferase reporter assay; format: functional, Hepacivirus hominis, genotype 1b, Huh-7; in short: as §2
Hepatitis C virus [14] = experiment: Antiviral activity against Hepatitis C virus subtype 1b expressing NS3 A156S mutant infected in HuH7 cells after 48 hrs by luciferase reporter assay; format: functional, organism-based, Hepacivirus hominis; settings: genotype 1b, Huh-7, 48 h; in short: as §1
Hepatitis C virus [15] = experiment: Antiviral activity against Hepatitis C virus subtype 1b expressing NS3 D168H mutant infected in HuH7 cells after 48 hrs by luciferase reporter assay; format: functional, organism-based, Hepacivirus hominis; settings: genotype 1b, Huh-7, 48 h; in short: as §1
Hepatitis C virus [16] = experiment: Antiviral activity against Hepatitis C virus subtype 1b expressing NS3 R155I mutant infected in HuH7 cells after 48 hrs by luciferase reporter assay; format: functional, organism-based, Hepacivirus hominis; settings: genotype 1b, Huh-7, 48 h; in short: as §1
Hepatitis C virus [17] = experiment: Ratio of EC50 for Hepatitis C virus subtype 1b expressing NS3 F43S mutant to EC50 for Hepatitis C virus subtype 1b expressing WT NS3 infected in HuH7 cells after 48 hrs by luciferase reporter assay; format: functional, Hepacivirus hominis, genotype 1b, Huh-7; in short: as §2
Hepatitis C virus [18] = experiment: Ratio of EC50 for Hepatitis C virus subtype 1b expressing NS3 R155Q mutant to EC50 for Hepatitis C virus subtype 1b expressing WT NS3 infected in HuH7 cells after 48 hrs by luciferase reporter assay; format: functional, Hepacivirus hominis, genotype 1b, Huh-7; in short: as §2
Hepatitis C virus [19] = experiment: Ratio of EC50 for Hepatitis C virus subtype 1b expressing NS3 Q80R and R155K mutant to EC50 for Hepatitis C virus subtype 1b expressing WT NS3 infected in HuH7 cells after 48 hrs by luciferase reporter assay; format: functional, Hepacivirus hominis, genotype 1b, Huh-7; in short: as §2
Hepatitis C virus [20] = experiment: Antiviral activity against Hepatitis C virus subtype 1b expressing NS3 D168T mutant infected in HuH7 cells after 48 hrs by luciferase reporter assay; format: functional, organism-based, Hepacivirus hominis; settings: genotype 1b, Huh-7, 48 h; in short: as §1
Hepatitis C virus [21] = experiment: Antiviral activity against Hepatitis C virus subtype 1b expressing NS3 R155G mutant infected in HuH7 cells after 48 hrs by luciferase reporter assay; format: functional, organism-based, Hepacivirus hominis; settings: genotype 1b, Huh-7, 48 h; in short: as §1
Hepatitis C virus [22] = experiment: Antiviral activity against Hepatitis C virus subtype 1b expressing NS3 D168N mutant infected in HuH7 cells after 48 hrs by luciferase reporter assay; format: functional, organism-based, Hepacivirus hominis; settings: genotype 1b, Huh-7, 48 h; in short: as §1
Hepatitis C virus [23] = experiment: Antiviral activity against Hepatitis C virus subtype 1b expressing NS3 T54S mutant infected in HuH7 cells after 48 hrs by luciferase reporter assay; format: functional, organism-based, Hepacivirus hominis; settings: genotype 1b, Huh-7, 48 h; in short: as §1
Hepatitis C virus [24] = experiment: Ratio of EC50 for Hepatitis C virus subtype 1b expressing NS3 A156S mutant to EC50 for Hepatitis C virus subtype 1b expressing WT NS3 infected in HuH7 cells after 48 hrs by luciferase reporter assay; format: functional, Hepacivirus hominis, genotype 1b, Huh-7; in short: as §1
Hepatitis C virus [25] = experiment: Ratio of EC50 for Hepatitis C virus subtype 1b expressing NS3 V36 M mutant to EC50 for Hepatitis C virus subtype 1b expressing WT NS3 infected in HuH7 cells after 48 hrs by luciferase reporter assay; format: functional, Hepacivirus hominis, genotype 1b, Huh-7; in short: as §2
Hepatitis C virus [26] = experiment: Ratio of EC50 for Hepatitis C virus subtype 1b expressing NS3 D168N mutant to EC50 for Hepatitis C virus subtype 1b expressing WT NS3 infected in HuH7 cells after 48 hrs by luciferase reporter assay; format: functional, Hepacivirus hominis, genotype 1b, Huh-7; in short: as §2
Hepatitis C virus [27] = experiment: Antiviral activity against Hepatitis C virus subtype 1b expressing NS3 Q80R mutant infected in HuH7 cells after 48 hrs by luciferase reporter assay; format: functional, organism-based, Hepacivirus hominis; settings: genotype 1b, Huh-7, 48 h; in short: as §1
Hepatitis C virus [28] = experiment: Ratio of EC50 for Hepatitis C virus subtype 1b expressing NS3 D168A mutant to EC50 for Hepatitis C virus subtype 1b expressing WT NS3 infected in HuH7 cells after 48 hrs by luciferase reporter assay; format: functional, Hepacivirus hominis, genotype 1b, Huh-7; in short: as §1
Hepatitis C virus [29] = experiment: Antiviral activity against Hepatitis C virus subtype 1b expressing NS3 A156T mutant infected in HuH7 cells after 48 hrs by luciferase reporter assay; format: functional, organism-based, Hepacivirus hominis; settings: genotype 1b, Huh-7, 48 h; in short: as §1
Hepatitis C virus [30] = experiment: Antiviral activity against Hepatitis C virus subtype 1b expressing NS3 D168I mutant infected in HuH7 cells after 48 hrs by luciferase reporter assay; format: functional, organism-based, Hepacivirus hominis; settings: genotype 1b, Huh-7, 48 h; in short: as §1
Hepatitis C virus [31] = experiment: Antiviral activity against Hepatitis C virus subtype 1b expressing NS3 D168E mutant infected in HuH7 cells after 48 hrs by luciferase reporter assay; format: functional, organism-based, Hepacivirus hominis; settings: genotype 1b, Huh-7, 48 h; in short: as §1

Structure (SMILES): COc1ccc2c(O[C@@H]3C[C@H]4C(=O)N[C@]5(C(=O)NS(=O)(=O)C6CC6)C[C@H]5/C=C\CCCCN(C)C(=O)[C@@H]4C3)cc(-c3nc(C(C)C)cs3)nc2c1C [SIMEPREVIR]
- EC50 (Hepatitis C virus [1]): 2850 nM
- Ratio EC50 (Hepatitis C virus [2]): 2.1
- Ratio EC50 (Hepatitis C virus [3]): 20
- Ratio EC50 (Hepatitis C virus [4]): 2655
- Ratio EC50 (Hepatitis C virus [5]): 0.6
- Ratio EC50 (Hepatitis C virus [6]): 16
- Ratio EC50 (Hepatitis C virus [7]): 286
- EC50 (Hepatitis C virus [8]): 2150 nM
- EC50 (Hepatitis C virus [9]): 16900 nM
- Ratio EC50 (Hepatitis C virus [10]): 24
- EC50 (Hepatitis C virus [11]): 22 nM
- EC50 (Hepatitis C virus [12]): 21 nM
- Ratio EC50 (Hepatitis C virus [13]): 0.7
- EC50 (Hepatitis C virus [14]): 3 nM
- EC50 (Hepatitis C virus [15]): 5660 nM
- EC50 (Hepatitis C virus [16]): 6.6 nM
- Ratio EC50 (Hepatitis C virus [17]): 12
- Ratio EC50 (Hepatitis C virus [18]): 1.6
- Ratio EC50 (Hepatitis C virus [19]): 270
- EC50 (Hepatitis C virus [20]): 4090 nM
- EC50 (Hepatitis C virus [21]): 350 nM
- EC50 (Hepatitis C virus [22]): 79 nM
- EC50 (Hepatitis C virus [23]): 5.4 nM
- Ratio EC50 (Hepatitis C virus [24]): 0.3
- Ratio EC50 (Hepatitis C virus [25]): 2
- Ratio EC50 (Hepatitis C virus [26]): 6.6
- EC50 (Hepatitis C virus [27]): 49 nM
- Ratio EC50 (Hepatitis C virus [28]): 594
- EC50 (Hepatitis C virus [29]): 377 nM
- EC50 (Hepatitis C virus [30]): 23200 nM
- EC50 (Hepatitis C virus [31]): 302 nM

Structure (SMILES): CC(C)(C)NC(=O)N[C@H](C(=O)N1C[C@H]2[C@@H]([C@H]1C(=O)NC(CC1CCC1)C(=O)C(N)=O)C2(C)C)C(C)(C)C (some centres not stated) [BOCEPREVIR]
- EC50 (Hepatitis C virus [1]): 680 nM
- Ratio EC50 (Hepatitis C virus [2]): 0.9
- Ratio EC50 (Hepatitis C virus [3]): 20
- Ratio EC50 (Hepatitis C virus [4]): 0.5
- Ratio EC50 (Hepatitis C virus [5]): 2.1
- Ratio EC50 (Hepatitis C virus [6]): 2.1
- Ratio EC50 (Hepatitis C virus [7]): 7.4
- EC50 (Hepatitis C virus [8]): 9670 nM
- EC50 (Hepatitis C virus [9]): 113 nM
- Ratio EC50 (Hepatitis C virus [10]): 51
- EC50 (Hepatitis C virus [11]): 127 nM
- EC50 (Hepatitis C virus [12]): 174 nM
- Ratio EC50 (Hepatitis C virus [13]): 1
- EC50 (Hepatitis C virus [14]): 525 nM
- EC50 (Hepatitis C virus [15]): 73 nM
- EC50 (Hepatitis C virus [16]): 5340 nM
- Ratio EC50 (Hepatitis C virus [17]): 5.2
- Ratio EC50 (Hepatitis C virus [18]): 1.4
- Ratio EC50 (Hepatitis C virus [19]): 2.7
- EC50 (Hepatitis C virus [20]): 299 nM
- EC50 (Hepatitis C virus [21]): 4470 nM
- EC50 (Hepatitis C virus [22]): 101 nM
- EC50 (Hepatitis C virus [23]): 1110 nM
- Ratio EC50 (Hepatitis C virus [24]): 3.5
- Ratio EC50 (Hepatitis C virus [25]): 1.8
- Ratio EC50 (Hepatitis C virus [26]): 1.9
- EC50 (Hepatitis C virus [27]): 85 nM
- Ratio EC50 (Hepatitis C virus [28]): 0.7
- EC50 (Hepatitis C virus [29]): 7230 nM
- EC50 (Hepatitis C virus [30]): 279 nM
- EC50 (Hepatitis C virus [31]): 69 nM
